Results on one compound are retold here after ChEMBL document CHEMBL4725426, “Targeted Detection of Cyclooxygenase-1 in Ovarian Cancer” (ACS Med Chem Lett, 2020).

SMILES strings stand for the structures. Activity calls are given as the source filed them. The rule behind the calls is not given here.

Data set [1] deals with T1, Prostaglandin G/H synthase 1 (Ovis aries, UniProt P05979).
T1 sequence (P05979 whole entry): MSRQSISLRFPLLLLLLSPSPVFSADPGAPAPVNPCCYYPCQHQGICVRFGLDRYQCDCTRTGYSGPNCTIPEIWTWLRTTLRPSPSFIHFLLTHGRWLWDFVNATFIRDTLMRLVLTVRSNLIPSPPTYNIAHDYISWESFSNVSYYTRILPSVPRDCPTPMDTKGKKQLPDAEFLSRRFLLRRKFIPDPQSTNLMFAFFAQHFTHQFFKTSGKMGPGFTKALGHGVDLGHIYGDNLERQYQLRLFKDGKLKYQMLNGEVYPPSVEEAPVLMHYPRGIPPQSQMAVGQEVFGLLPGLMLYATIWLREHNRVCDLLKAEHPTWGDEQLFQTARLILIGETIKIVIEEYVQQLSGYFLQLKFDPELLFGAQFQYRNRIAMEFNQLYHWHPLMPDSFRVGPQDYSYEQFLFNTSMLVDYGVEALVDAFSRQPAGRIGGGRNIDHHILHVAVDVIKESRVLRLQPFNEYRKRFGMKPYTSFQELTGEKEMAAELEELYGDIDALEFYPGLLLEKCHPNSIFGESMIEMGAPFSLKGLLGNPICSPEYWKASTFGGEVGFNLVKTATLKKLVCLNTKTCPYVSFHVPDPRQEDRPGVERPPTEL
Kind of data set: Inhibition of ovine COX-1 assessed as [14C] arachidonic acid remaining using [14C] arachidonic acid as substrate preincubated for 20 mins followed by substrate addition measured after 30 sec by thin layer chromatography assay. An outline of the steps:
(§1)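 Purified ovine COX-1 or murine COX-2 preincubated 20 min with vehicle or compound at various concentrations. [1-¹⁴C]arachidonic acid was then added and the reaction run a further 30 s. Conversion read by thin layer chromatography. IC50 derived.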

Data set [2] deals with T2, Prostaglandin G/H synthase 2 (Mus musculus, UniProt Q05769).
T2 sequence (Q05769 whole entry): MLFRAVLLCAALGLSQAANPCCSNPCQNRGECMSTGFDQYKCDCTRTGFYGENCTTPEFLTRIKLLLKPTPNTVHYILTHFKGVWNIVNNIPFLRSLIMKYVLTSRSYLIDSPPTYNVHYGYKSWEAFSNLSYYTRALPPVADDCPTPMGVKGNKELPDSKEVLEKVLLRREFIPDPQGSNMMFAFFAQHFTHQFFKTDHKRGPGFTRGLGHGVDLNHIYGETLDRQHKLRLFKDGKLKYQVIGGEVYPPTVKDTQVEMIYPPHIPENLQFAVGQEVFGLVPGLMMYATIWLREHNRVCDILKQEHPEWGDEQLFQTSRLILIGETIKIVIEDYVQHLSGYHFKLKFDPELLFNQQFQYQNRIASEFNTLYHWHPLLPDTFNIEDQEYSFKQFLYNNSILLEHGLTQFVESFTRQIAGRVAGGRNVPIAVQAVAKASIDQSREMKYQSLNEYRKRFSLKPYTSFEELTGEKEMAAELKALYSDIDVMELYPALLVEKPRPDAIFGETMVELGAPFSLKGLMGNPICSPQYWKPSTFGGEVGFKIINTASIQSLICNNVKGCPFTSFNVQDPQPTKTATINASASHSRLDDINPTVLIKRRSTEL
As to the kind of experiment: Inhibition of murine COX-2 assessed as [14C] arachidonic acid remaining using [14C] arachidonic acid as substrate preincubated for 20 mins followed by substrate addition measured after 30 sec by thin layer chromatography assay. Summed up:
as §1

Data set [3] has as its target T3, Prostaglandin G/H synthase 1 (Homo sapiens, UniProt P23219). Kind of data set: Inhibition of COX-1 in human OVCAR3 cells assessed as [14C] arachidonic acid remaining using [14C] arachidonic acid as substrate preincubated for 30 mins followed by substrate addition measured after 30 mins. The data set is classed as cell-based, OVCAR-3. Summed up:
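Intact OVCAR-3 cells treated 30 min with vehicle or compound across several concentrations, then given [1-¹⁴C]arachidonic acid for another 30 min. Medium aliquots were quenched, extracted, run on TLC and scanned for substrate remaining. IC50 taken from the concentration series.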

Data set [4] concerns the target T3, Prostaglandin G/H synthase 1. Kind of data set: Binding affinity to COX-1 in human OVCAR3 cells assessed as protein labeling pretreated with indomethacin for 30 mins followed by compound treatment for 30 mins and subsequent compound washout followed by cultured in serum media measured after 45 mins by fluorescence microscope based optical imaging analysis. The data set is classed as cell-based. As to conditions: OVCAR-3. Summed up:
(§2)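 OVCAR-3 cells pretreated 30 min with vehicle or indomethacin, then exposed to probe 30 min, washed briefly and cultured 45 min in serum-containing medium. Intracellular fluorescence then imaged under a fluorescence microscope.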

The target is the same in data set [5]. As to the kind of experiment: Binding affinity to COX-1 in human OVCAR3 cells assessed as protein labeling treated for 30 mins and subsequent compound washout followed by cultured in serum media measured after 45 mins by fluorescence microscope based optical imaging analysis. To be noted: OVCAR-3. Format: cell-based. Summed up:
as §2

The nature of data set [6]: Drug uptake in NU-Fox1nu nude mouse xenografted with COX-1 expressing human OVCAR3 cells at 1 mg/kg, ip and measured before 2 hrs post-drug administration by IVIS spectrum in vivo fluorescence imaging analysis. The data set is classed as ADME, organism-based. Summed up:
(§3)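 Female athymic nude mice carried subcutaneous OVCAR-3 xenografts on the left hind flank, grown to about 750–1000 mm³. Probe given i.p. at 1 mg/kg in DMSO. Mice lightly anesthetized and imaged on an IVIS system at 15 min, 30 min, 1, 2, 3 and 4 h post-injection.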

Data set [7] in a line: Drug uptake in NU-Fox1nu nude mouse xenografted with COX-1 expressing human OVCAR3 cells at 1 mg/kg, ip and measured after 3 to 4 hrs post-drug administration by IVIS spectrum in vivo fluorescence imaging analysis. The data set is classed as ADME, organism-based. To be noted: time 3-4 hrs. An outline of the steps:
as §3

A short description of data set [8]: Drug uptake in tumor of NU-Fox1nu nude mouse xenografted with COX-1 expressing human OVCAR3 cells at 1 mg/kg, ip by IVIS spectrum ex vivo fluorescence imaging analysis. The data set is classed as ADME, organism-based, Neoplasm. An outline of the steps:
(§4)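 OVCAR-3 xenograft-bearing female nude mice (tumors 750–1000 mm³) were dosed with probe at 1 mg/kg i.p. in DMSO. After in vivo imaging, tumor, muscle, kidney and liver were collected and imaged ex vivo.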

The nature of data set [9]: Drug uptake in kidney of NU-Fox1nu nude mouse xenografted with COX-1 expressing human OVCAR3 cells at 1 mg/kg, ip by IVIS spectrum ex vivo fluorescence imaging analysis. The data set is classed as ADME, organism-based. Summed up: as §4
Data set [10] can be described thus: Drug uptake in liver of NU-Fox1nu nude mouse xenografted with COX-1 expressing human OVCAR3 cells at 1 mg/kg, ip by IVIS spectrum ex vivo fluorescence imaging analysis. Format: ADME, organism-based. An outline of the steps:
as §4

Data set [11] is described as follows: Drug uptake in leg muscle of NU-Fox1nu nude mouse xenografted with COX-1 expressing human OVCAR3 cells at 1 mg/kg, ip by IVIS spectrum ex vivo fluorescence imaging analysis. The data set is classed as ADME, organism-based. Summed up: as §4
Data set [12] can be described thus: Drug uptake in NU-Fox1nu nude mouse allografted with mouse ID8-NGL cells at 2 mg/kg, ip measured after 3 to 4 hrs post-drug administration by IVIS spectrum in vivo fluorescence imaging analysis. To be noted: time 3-4 hrs. Format: ADME, organism-based. An outline of the steps:
(§5)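 Female athymic nude mice bearing ID8-NGL flank allografts (left hind flank, grown to 750–1000 mm³; n = 6). Probe given i.p. at 2 mg/kg in DMSO. Imaged under light anesthesia on an IVIS system 3 to 4 h post-injection.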

Data set [13] can be described thus: Drug uptake in tumor of NU-Fox1nu nude mouse allografted with mouse ID8-NGL cells at 2 mg/kg, ip measured after 3 to 4 hrs post-drug administration by IVIS spectrum in vivo fluorescence imaging analysis relative to control. The data set is classed as ADME, organism-based, Neoplasm. To be noted: time 3-4 hrs. An outline of the steps: as §5
The nature of data set [14]: Drug uptake in tumor of NU-Fox1nu nude mouse allografted with mouse ID8-NGL cells at 2 mg/kg, ip treated with 10 mg/kg indomethacin 1hr prior to compound treatment followed by compound administration measured after 3 to 4 hrs post-drug administration by IVIS spectrum fluorescence imaging analysis. Format: ADME, organism-based, Neoplasm. As to conditions: in vivo, time 3-4 hrs. Summed up: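 ID8-NGL flank allografts (750–1000 mm³) in nude mice. Indomethacin 10 mg/kg i.p. in DMSO given 1 h before probe (2 mg/kg i.p. in DMSO). Tumors imaged 3 to 4 h after probe; region-of-interest light emission read at 3.5 h in relative fluorescence units.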

T3 sequence (P23219 whole entry): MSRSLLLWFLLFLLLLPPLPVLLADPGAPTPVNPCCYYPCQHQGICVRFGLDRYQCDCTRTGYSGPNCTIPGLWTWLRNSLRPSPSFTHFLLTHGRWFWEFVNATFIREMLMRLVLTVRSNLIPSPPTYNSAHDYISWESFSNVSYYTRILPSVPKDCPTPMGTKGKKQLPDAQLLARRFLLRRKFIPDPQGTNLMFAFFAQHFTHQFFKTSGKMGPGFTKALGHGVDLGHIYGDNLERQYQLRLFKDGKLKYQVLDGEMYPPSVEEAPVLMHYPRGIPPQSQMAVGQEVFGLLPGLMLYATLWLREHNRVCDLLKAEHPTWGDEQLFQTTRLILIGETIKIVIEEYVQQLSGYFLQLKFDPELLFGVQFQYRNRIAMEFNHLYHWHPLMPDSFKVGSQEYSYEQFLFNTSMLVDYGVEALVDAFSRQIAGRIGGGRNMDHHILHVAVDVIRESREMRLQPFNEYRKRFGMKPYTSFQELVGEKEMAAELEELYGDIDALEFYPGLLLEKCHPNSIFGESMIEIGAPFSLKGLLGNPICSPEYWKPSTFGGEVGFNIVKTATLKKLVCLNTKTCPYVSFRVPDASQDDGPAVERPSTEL

For `COc1ccc(-n2nc(CCC(=O)NCCCCNC(=O)c3ccc(C4=c5cc6c7c(c5Oc5c4cc4c8c5CCCN8CCC4)CCC[N+]=7CCC6)c(C(=O)[O-])c3)cc2-c2ccc(C)cc2)cc1`, the IC50 was 0.094 µM in data set [1], more than 1 µM in [2] and 0.044 µM in data set [3]. Also, the result in [4] was inactive. In addition, in data set [5], the outcome was Active. Further, the Drug uptake entry in data set [6] was “Not Active”; in [7] it was “Active”; in [8] it was “Active”; in data set [9] it was “Active”; in data set [10] it was “Active”; in data set [11] it was “Active”. Also, the values for the Drug uptake entry in data set [12] and in data set [14] were “Active” and “Not Active”, respectively. Besides, the “fold change (FC)” value in data set [13] is 8.
